Measured values from ChEMBL document CHEMBL1135640, “Synthesis and antitumor activity of new derivatives of xanthen-9-one-4-acetic acid” (J Med Chem, 2002).

Tests used:
[1] = system: C13; assay: In vitro cytotoxicity against C13 tumor cell line; Not detected; format: functional, cell-based, Homo sapiens
Outline: (§1)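 Cisplatin-resistant C13* human ovarian adenocarcinoma cells, kept in RPMI 1640 with 10% heat-inactivated FCS and 2 mM L-glutamine, seeded and treated 24 h later with graded concentrations for 24 h. Viability by MTT (4 h, 37 °C; DMSO solubilization; 570 nm, reference 630 nm). IC50 with 95% confidence limits by Litchfield–Wilcoxon; three experiments in triplicate.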

[2] = Compound was tested for toxicity induced in human monocyte
Outline: (§2)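 Adherent human peripheral blood mononuclear cells (Ficoll-isolated, 2 h adhesion at 37 °C, nonadherent cells washed off) exposed 24 h to 25, 50, 100 μM test agent, triplicate wells per dose. Medium then replaced with C13* ovarian carcinoma cells (2 × 10³/well), cocultured 24 h, lysis read by MTT. IC50 with 95% confidence limits by Litchfield–Wilcoxon; three experiments in triplicate.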

[3] = Compound was tested for toxicity induced in murine macrophage; conditions: Mus musculus
Outline: (§3)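 Resident mouse peritoneal cells recovered by PBS–heparin (10 U/mL) lavage, adhered 2 h at 37 °C in RPMI 1640 + 5% FCS. Macrophages plated at 1 × 10⁴/well with graded drug concentrations for 24 h (triplicate wells). C13* cells (2 × 10³/well) then added, cocultured 24 h, MTT read-out. Specific cytotoxicity = [OD(macrophages+C13*) − OD(macrophages)]/OD(C13*). IC50 with 95% limits by Litchfield–Wilcoxon.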

[4] = species on record: Homo sapiens; assay: Potency ratio as the ratio of IC50 of DMXXA against human monocytes to that of the IC50 against human monocytes.; format: ADME
[5] = species on record: Mus musculus; assay: Potency ratio as the ratio of IC50 of DMXXA against murine macrophages to that of the IC50 against murine macrophages; format: ADME
[6] = Potency ratio against macrophages.; format: ADME
[7] = system: C13; assay: In vitro cytotoxicity against C13 tumor cell line; format: functional, cell-based; conditions: Homo sapiens; outline: as §1
[8] = Compound was tested for toxicity induced in murine macrophage; b indicates Not detected; conditions: mouse; outline: as §3
[9] = Compound was tested for toxicity induced in human monocyte; b indicates Not detected; outline: as §2

Row | Potency ratio [4] | Potency ratio [5] | Potency ratio [6] | SMILES | IC50 [1] | IC50 [2] | IC50 [3] | IC50 [7] | Potency ratio [8] | IC50 [9]
1 | 1.2 | 2.9 | 0.7 | CC1(C)CCc2c(ccc3c(=O)c4cccc(CC(=O)O)c4oc23)O1 | Not detected | 108 µM | 71.5 µM |  |  | 
2 | 2.5 | 6.9 | 0.6 | COC(=O)Cc1cccc2c(=O)c3ccc4c(c3oc12)C=CC(C)(C)O4 | Not detected | 53.5 µM | 30.5 µM |  |  | 
3 | 0.8 | 0.9 | 1.3 | CC1(C)Cc2c(ccc3c(=O)c4cccc(CC(=O)O)c4oc23)O1 |  | 172 µM | 220 µM | 604 µM |  | 
4 | 1.8 | 1 | 2.7 | COC(=O)Cc1cccc2c(=O)c3ccc4c(c3oc12)CC(C)(C)O4 |  | 73.7 µM | 201 µM | 549 µM |  | 
5 | 0.5 | 4.7 | 0.2 | CC1(C)C=Cc2c(ccc3c(=O)c4cccc(CC(=O)O)c4oc23)O1 |  | 259 µM | 45.1 µM | 726 µM |  | 
6 | 0.7 | 1.3 | 0.9 | CC1Cc2c(ccc3c(=O)c4cccc(CC(=O)O)c4oc23)O1 (stereo not drawn) |  | 178 µM | 157 µM | 711 µM |  | 
7 | 2 | 2.5 | 1.2 | COC(=O)Cc1cccc2c(=O)c3ccc4c(c3oc12)CC(C)O4 (stereo not drawn) | Not detected | 67.3 µM | 82.8 µM |  |  | 
8 |  | 2.6 |  | COC(=O)Cc1cccc2c(=O)c3ccc4oc(C)cc4c3oc12 | Not detected |  | 80.9 µM |  |  | Not detected

Further lines, the molecule ahead of its results:

Row | SMILES | Potency ratio [4] | Potency ratio [5] | Potency ratio [6] | IC50 [1] | IC50 [2] | IC50 [3] | IC50 [7] | Potency ratio [8] | IC50 [9]
9 | C=CCOc1ccc2c(=O)c3cccc(CC(=O)OC)c3oc2c1 | 0.8 | 3.4 | 0.5 |  | 114 µM | 61.6 µM | 509 µM |  | 
10 | C=C(C)COc1ccc2c(=O)c3cccc(CC(=O)OC)c3oc2c1C |  |  |  |  | 84.6 µM |  | 488 µM | Not detected | 
11 | COC(=O)Cc1cccc2c(=O)c3ccc(OCC=C(C)C)c(C)c3oc12 | 1.8 | 1 | 3 |  | 73.6 µM | 224 µM | 702 µM |  | 
12 | C#CCOc1ccc2c(=O)c3cccc(CC(=O)OC)c3oc2c1C |  | 0.6 |  |  |  | 372 µM | 410 µM |  | Not detected
13 | C=C(C)COc1ccc2c(=O)c3cccc(CC(=O)O)c3oc2c1C | 1.6 | 2.7 | 0.9 |  | 86.2 µM | 77.3 µM | 443 µM |  | 
14 | C=CCOc1ccc2c(=O)c3cccc(CC(=O)O)c3oc2c1 |  | 1 |  |  |  | 218 µM | 510 µM |  | Not detected
15 | CC(C)=CCOc1ccc2c(=O)c3cccc(CC(=O)O)c3oc2c1 | 2.1 | 0.8 | 4.1 |  | 64.2 µM | 264 µM | 626 µM |  | 
16 | Cc1ccc2c(=O)c3cccc(CC(=O)O)c3oc2c1C [VADIMEZAN] |  |  |  |  | 135 µM | 211 µM | 615 µM |  | 
17 | Cc1cc2c(ccc3c(=O)c4cccc(CC(=O)O)c4oc32)o1 |  | 5 |  | Not detected |  | 42 µM |  |  | Not detected
